From ChEMBL document CHEMBL1795235, “Quercetin diacylglycoside analogues showing dual inhibition of DNA gyrase and topoisomerase IV as novel antibacterial agents” (J Med Chem, 2011)
In brackets after ≈: the same amount, converted by molar mass.

Key:
Staphylococcus aureus [1] = assay: Antibacterial activity against methicillin-resistant Staphylococcus aureus OM481 after 24 hrs by microdilution method; type: functional; settings: OM481, 24 h
Method in brief: (§1)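 Broth microdilution in Mueller-Hinton broth with 0.85% NaCl, inoculum about 10^5 CFU per 100 μL. Compounds were diluted in water from 25.6 mg/mL stocks to final 2-fold series of 0.062–128 μg/mL. Plates were incubated 24 h at 35 °C. MIC was the lowest concentration at which all triplicate wells were clear, from three independent determinations.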

Staphylococcus aureus [2] = assay: Antibacterial activity against methicillin-resistant Staphylococcus aureus COL after 24 hrs by microdilution method; type: functional; method in brief: as §1
Enterococcus [3] = assay: Antibacterial activity against vancomycin resistant Enterococcus FN-1 after 24 hrs by microdilution method; type: functional; settings: FN-1, 24 h; method in brief: as §1
Enterococcus [4] = assay: Antibacterial activity against vancomycin resistant Enterococcus NCTC 12201 after 24 hrs by microdilution method; type: functional; settings: NCTC 12201, 24 h; method in brief: as §1
[5] = Inhibition of Escherichia coli DNA topoisomerase 4 subunit ParC/DNA topoisomerase 4 subunit ParE-mediated decatenation of kDNA by densitometry
Method in brief: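 Purchased E. coli topoIV kit enzyme, one unit with 200 ng kDNA, 37 °C, 30 min. Buffer: 50 mM HEPES-KOH pH 7.6, 5 mM magnesium acetate, 100 mM potassium glutamate, 10 mM DTT, 1 mM ATP, 40% glycerol. Gel on 1.0% agarose in TAE. IC50 of decatenation from densitometry by interpolation equation, at least three determinations.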

Staphylococcus aureus [6] = assay: Antibacterial activity against methicillin-resistant Staphylococcus aureus OM584 after 24 hrs by microdilution method; type: functional; settings: OM584, 24 h; method in brief: as §1
Staphylococcus aureus [7] = assay: Antibacterial activity against methicillin-susceptible Staphylococcus aureus 209P after 24 hrs by microdilution method; type: functional; method in brief: as §1
Escherichia coli = assay: Antibacterial activity against Escherichia coli K-12 after 24 hrs by microdilution method; type: functional; settings: K-12, 24 h
Method in brief: (§2)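 Broth microdilution in Mueller-Hinton broth with 0.85% NaCl, inoculum about 10^5 CFU per 100 μL. Compounds diluted from 25.6 mg/mL stocks in water to 2-fold series, final 0.062–128 μg/mL. […] Three independent determinations.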

Staphylococcus aureus [8] = assay: Antibacterial activity against vancomycin-intermediate Staphylococcus aureus Mu50 after 24 hrs by microdilution method; type: functional; settings: Mu50, 24 h; method in brief: as §1
[9] = Inhibition of Staphylococcus aureus DNA Topoisomerase 4-mediated decatenation of kDNA after 30 mins by densitometry
Method in brief: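 Purchased S. aureus topoIV, one unit with 200 ng kDNA, 37 °C, 30 min. Products resolved on 1.0% agarose in TAE. IC50 of decatenation from densitometry by interpolation equation, at least three determinations.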

Staphylococcus aureus [10] = assay: Antibacterial activity against methicillin-resistant Staphylococcus aureus N315 after 24 hrs by microdilution method; type: functional; settings: N315, 24 h; method in brief: as §1
Streptococcus pneumoniae = assay: Antibacterial activity against Streptococcus pneumoniae R6 after 24 hrs by microdilution method; type: functional; settings: R6, 24 h; method in brief: as §2
Pseudomonas aeruginosa = assay: Antibacterial activity against Pseudomonas aeruginosa PAO1 after 24 hrs by microdilution method; type: functional; settings: PAO1, 24 h; method in brief: as §2
[11] = Inhibition of Escherichia coli DNA gyrase assessed as inhibition of pBR322 supercoiling by densitometry
Method in brief: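 One unit of E. coli gyrase with 0.5 μg relaxed pBR322 DNA, 37 °C, 30 min. Stopped with sucrose/EDTA dye, run on 1.0% agarose in TAE. IC50 from densitometry via log-interpolation equation.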

Enterococcus [12] = assay: Ratio MIC for vancomycin to compound for vancomycin-resistant Enterococcus FN-1; type: functional

Cc1ccc(CC(=O)OC[C@H]2O[C@@H](Oc3c(-c4ccc(O)c(O)c4)oc4cc(O)cc(O)c4c3=O)[C@H](OC(=O)Cc3ccc(C)cc3)[C@@H](O)[C@H]2O)cc1
MIC (Staphylococcus aureus [1]): 2 µg/mL (≈ 2.74 µM) | MIC (Staphylococcus aureus [2]): 16 µg/mL (≈ 22 µM) | MIC (Enterococcus [3]): 8 µg/mL (≈ 11 µM) | MIC (Enterococcus [4]): 4 µg/mL (≈ 5.49 µM) | IC50 [5]: 10.5 µM | MIC (Staphylococcus aureus [6]): 2 µg/mL (≈ 2.74 µM) | MIC (Staphylococcus aureus [7]): 4 µg/mL (≈ 5.49 µM) | MIC (Escherichia coli): > 128 µg/mL | MIC (Staphylococcus aureus [8]): 4 µg/mL (≈ 5.49 µM) | IC50 [9]: 2.69 µM | MIC (Staphylococcus aureus [10]): 8 µg/mL (≈ 11 µM) | MIC (Streptococcus pneumoniae): 2 µg/mL (≈ 2.74 µM) | MIC (Pseudomonas aeruginosa): > 128 µg/mL | IC50 [11]: 2.21 µM

Cc1ccc(CCC(=O)Oc2cc(O)c3c(=O)c(OC(=O)CCc4ccc(C)cc4)c(-c4ccc(O)c(O)c4)oc3c2)cc1
MIC (Staphylococcus aureus [1]): 32 µg/mL (≈ 53.8 µM) | MIC (Staphylococcus aureus [2]): 32 µg/mL (≈ 53.8 µM) | MIC (Enterococcus [3]): 64 µg/mL (≈ 108 µM) | MIC (Enterococcus [4]): 64 µg/mL (≈ 108 µM) | IC50 [5]: 8.59 µM | MIC (Staphylococcus aureus [6]): 32 µg/mL (≈ 53.8 µM) | MIC (Staphylococcus aureus [7]): 64 µg/mL (≈ 108 µM) | MIC (Escherichia coli): 64 µg/mL (≈ 108 µM) | MIC (Staphylococcus aureus [8]): 16 µg/mL (≈ 26.9 µM) | IC50 [9]: 0.44 µM | MIC (Staphylococcus aureus [10]): 32 µg/mL (≈ 53.8 µM) | MIC (Streptococcus pneumoniae): 32 µg/mL (≈ 53.8 µM) | MIC (Pseudomonas aeruginosa): 64 µg/mL (≈ 108 µM) | Ratio (Enterococcus [12]): 2 | IC50 [11]: 1.66 µM

O=C(CCc1ccc(F)cc1)Oc1cc(O)c2c(=O)c(OC(=O)CCc3ccc(F)cc3)c(-c3ccc(O)c(O)c3)oc2c1
MIC (Staphylococcus aureus [1]): 16 µg/mL (≈ 26.6 µM) | MIC (Staphylococcus aureus [2]): 32 µg/mL (≈ 53.1 µM) | MIC (Enterococcus [3]): 64 µg/mL (≈ 106 µM) | MIC (Enterococcus [4]): 32 µg/mL (≈ 53.1 µM) | IC50 [5]: 6.76 µM | MIC (Staphylococcus aureus [6]): 16 µg/mL (≈ 26.6 µM) | MIC (Staphylococcus aureus [7]): 64 µg/mL (≈ 106 µM) | MIC (Escherichia coli): 64 µg/mL (≈ 106 µM) | MIC (Staphylococcus aureus [8]): 32 µg/mL (≈ 53.1 µM) | IC50 [9]: 0.29 µM | MIC (Staphylococcus aureus [10]): 16 µg/mL (≈ 26.6 µM) | MIC (Streptococcus pneumoniae): 32 µg/mL (≈ 53.1 µM) | MIC (Pseudomonas aeruginosa): 64 µg/mL (≈ 106 µM) | Ratio (Enterococcus [12]): 2 | IC50 [11]: 0.72 µM

CCOc1ccc(C(=O)OC[C@H]2O[C@@H](Oc3c(-c4ccc(O)c(O)c4)oc4cc(O)cc(O)c4c3=O)[C@H](OC(=O)c3ccc(OCC)cc3)[C@@H](O)[C@H]2O)cc1
MIC (Staphylococcus aureus [1]): 4 µg/mL (≈ 5.26 µM) | MIC (Staphylococcus aureus [2]): 16 µg/mL (≈ 21 µM) | MIC (Enterococcus [3]): 8 µg/mL (≈ 10.5 µM) | MIC (Enterococcus [4]): 8 µg/mL (≈ 10.5 µM) | IC50 [5]: 11.3 µM | MIC (Staphylococcus aureus [6]): 4 µg/mL (≈ 5.26 µM) | MIC (Staphylococcus aureus [7]): 4 µg/mL (≈ 5.26 µM) | MIC (Escherichia coli): > 128 µg/mL | MIC (Staphylococcus aureus [8]): 4 µg/mL (≈ 5.26 µM) | IC50 [9]: 1.78 µM | MIC (Staphylococcus aureus [10]): 8 µg/mL (≈ 10.5 µM) | MIC (Streptococcus pneumoniae): 4 µg/mL (≈ 5.26 µM) | MIC (Pseudomonas aeruginosa): > 128 µg/mL | IC50 [11]: 0.43 µM

Cc1ccc(CCC(=O)OC[C@H]2O[C@@H](Oc3c(-c4ccc(O)c(O)c4)oc4cc(O)cc(O)c4c3=O)[C@H](OC(=O)CCc3ccc(C)cc3)[C@@H](O)[C@H]2O)cc1
MIC (Staphylococcus aureus [1]): 0.25 µg/mL (≈ 0.33 µM) | MIC (Staphylococcus aureus [2]): 1 µg/mL (≈ 1.32 µM) | MIC (Enterococcus [3]): 0.5 µg/mL (≈ 0.661 µM) | MIC (Enterococcus [4]): 0.5 µg/mL (≈ 0.661 µM) | IC50 [5]: 9.46 µM | MIC (Staphylococcus aureus [6]): 0.25 µg/mL (≈ 0.33 µM) | MIC (Staphylococcus aureus [7]): 0.25 µg/mL (≈ 0.33 µM) | MIC (Escherichia coli): > 128 µg/mL | MIC (Staphylococcus aureus [8]): 0.5 µg/mL (≈ 0.661 µM) | IC50 [9]: 1.49 µM | MIC (Staphylococcus aureus [10]): 0.25 µg/mL (≈ 0.33 µM) | MIC (Streptococcus pneumoniae): 0.25 µg/mL (≈ 0.33 µM) | MIC (Pseudomonas aeruginosa): > 128 µg/mL | IC50 [11]: 2.09 µM

Cc1ccc(CCC(=O)OC[C@H]2O[C@@H](Oc3c(-c4ccc(O)c(O)c4)oc4cc(O)cc(O)c4c3=O)[C@H](O)[C@@H](O)[C@H]2O)cc1
MIC (Staphylococcus aureus [1]): 16 µg/mL (≈ 26.2 µM) | MIC (Staphylococcus aureus [2]): 32 µg/mL (≈ 52.4 µM) | MIC (Enterococcus [3]): 32 µg/mL (≈ 52.4 µM) | MIC (Enterococcus [4]): 32 µg/mL (≈ 52.4 µM) | IC50 [5]: 12 µM | MIC (Staphylococcus aureus [6]): 16 µg/mL (≈ 26.2 µM) | MIC (Staphylococcus aureus [7]): 16 µg/mL (≈ 26.2 µM) | MIC (Escherichia coli): > 128 µg/mL | MIC (Staphylococcus aureus [8]): 16 µg/mL (≈ 26.2 µM) | IC50 [9]: 2.57 µM | MIC (Staphylococcus aureus [10]): 16 µg/mL (≈ 26.2 µM) | MIC (Streptococcus pneumoniae): 32 µg/mL (≈ 52.4 µM) | MIC (Pseudomonas aeruginosa): > 128 µg/mL | IC50 [11]: 1.79 µM

O=c1c(O[C@@H]2O[C@H](CO)[C@H](O)[C@H](O)[C@H]2O)c(-c2ccc(O)c(O)c2)oc2cc(O)cc(O)c12 [HYPEROSIDE]
MIC (Staphylococcus aureus [1]): > 128 µg/mL | MIC (Staphylococcus aureus [2]): > 128 µg/mL | MIC (Enterococcus [3]): > 128 µg/mL | MIC (Enterococcus [4]): > 128 µg/mL | IC50 [5]: 3.07 µM | MIC (Staphylococcus aureus [6]): > 128 µg/mL | MIC (Staphylococcus aureus [7]): > 128 µg/mL | MIC (Escherichia coli): 16 µg/mL (≈ 34.5 µM) | MIC (Staphylococcus aureus [8]): > 128 µg/mL | IC50 [9]: 0.07 µM | MIC (Staphylococcus aureus [10]): > 128 µg/mL | MIC (Streptococcus pneumoniae): > 128 µg/mL | MIC (Pseudomonas aeruginosa): 32 µg/mL (≈ 68.9 µM) | IC50 [11]: 0.1 µM

O=C(CCc1ccc(O)cc1)OC[C@H]1O[C@@H](Oc2c(-c3ccc(O)c(O)c3)oc3cc(O)cc(O)c3c2=O)[C@H](OC(=O)CCc2ccc(O)cc2)[C@@H](O)[C@H]1O
MIC (Staphylococcus aureus [1]): 1 µg/mL (≈ 1.31 µM) | MIC (Staphylococcus aureus [2]): 4 µg/mL (≈ 5.26 µM) | MIC (Enterococcus [3]): 4 µg/mL (≈ 5.26 µM) | MIC (Enterococcus [4]): 4 µg/mL (≈ 5.26 µM) | IC50 [5]: 10.9 µM | MIC (Staphylococcus aureus [6]): 1 µg/mL (≈ 1.31 µM) | MIC (Staphylococcus aureus [7]): 2 µg/mL (≈ 2.63 µM) | MIC (Escherichia coli): > 128 µg/mL | MIC (Staphylococcus aureus [8]): 2 µg/mL (≈ 2.63 µM) | IC50 [9]: 1.59 µM | MIC (Staphylococcus aureus [10]): 2 µg/mL (≈ 2.63 µM) | MIC (Streptococcus pneumoniae): 4 µg/mL (≈ 5.26 µM) | MIC (Pseudomonas aeruginosa): > 128 µg/mL | IC50 [11]: 2.39 µM
